Calls of active or inactive are those of the source. The rule behind the calls is not given here.
Columns and labels:
U2OS = test: Antiproliferative against human U2OS cells after 7 days by Cell-Titer Glo assay; assay type: functional, cell-based; settings: 168 h
Procedure, shortened: (§1)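 ATCC tumor lines were grown in their recommended media with 10% FBS and STR-authenticated. Cells were exposed to compound for the stated number of days. Viable cells were read by CellTiter-Glo endpoint. Inhibition was the ratio of treated to untreated wells, with cell-free wells set as 100% inhibition. The EC50 was taken from the dose response.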

[1] = Antiproliferative against human tsA201 cells after 7 days by Cell-Titer Glo assay; assay type: functional, cell-based; settings: tsA201, 168 h; procedure, shortened: as §1
HT-1080 = test: Antiproliferative against human HT-1080 cells after 5 days by Cell-Titer Glo assay; assay type: functional, cell-based; settings: HT-1080, 120 h; procedure, shortened: as §1
HL-60 = test: Antiproliferative against human HL-60 cells after 5 days by Cell-Titer Glo assay; assay type: functional, cell-based; settings: HL-60, 120 h; procedure, shortened: as §1
SK-N-MC = test: Antiproliferative against human SK-N-MC cells after 7 days by Cell-Titer Glo assay; assay type: functional, cell-based; settings: 168 h; procedure, shortened: as §1
K562 = test: Antiproliferative against human K562 cells after 5 days by Cell-Titer Glo assay; assay type: functional, cell-based; settings: K562, 120 h; procedure, shortened: as §1
NCI-H2009 = test: Antiproliferative against human NCI-H2009 cells after 5 days by Cell-Titer Glo assay; assay type: functional, cell-based; settings: NCI-H2009, 120 h; procedure, shortened: as §1
Calu-6 = test: Antiproliferative against human Calu-6 cells after 5 days by Cell-Titer Glo assay; assay type: functional, cell-based; settings: Calu-6, 120 h; procedure, shortened: as §1
ZR-75-30 = test: Antiproliferative against human ZR-75-30 cells after 7 days by Cell-Titer Glo assay; assay type: functional, cell-based; settings: ZR-75-30, 168 h; procedure, shortened: as §1
[2] = target: T1, Histone-lysine N-methyltransferase EHMT2 (Homo sapiens) (UniProt Q96KQ7); test: Inhibition of G9a in human MDA-MB-231 cells assessed as slight decrease in […] levels at 0.3 to 3 uM after 72 hrs by Western blot analysis; assay type: cell-based; settings: dose 0.3-3 µM
T1 sequence (whole entry): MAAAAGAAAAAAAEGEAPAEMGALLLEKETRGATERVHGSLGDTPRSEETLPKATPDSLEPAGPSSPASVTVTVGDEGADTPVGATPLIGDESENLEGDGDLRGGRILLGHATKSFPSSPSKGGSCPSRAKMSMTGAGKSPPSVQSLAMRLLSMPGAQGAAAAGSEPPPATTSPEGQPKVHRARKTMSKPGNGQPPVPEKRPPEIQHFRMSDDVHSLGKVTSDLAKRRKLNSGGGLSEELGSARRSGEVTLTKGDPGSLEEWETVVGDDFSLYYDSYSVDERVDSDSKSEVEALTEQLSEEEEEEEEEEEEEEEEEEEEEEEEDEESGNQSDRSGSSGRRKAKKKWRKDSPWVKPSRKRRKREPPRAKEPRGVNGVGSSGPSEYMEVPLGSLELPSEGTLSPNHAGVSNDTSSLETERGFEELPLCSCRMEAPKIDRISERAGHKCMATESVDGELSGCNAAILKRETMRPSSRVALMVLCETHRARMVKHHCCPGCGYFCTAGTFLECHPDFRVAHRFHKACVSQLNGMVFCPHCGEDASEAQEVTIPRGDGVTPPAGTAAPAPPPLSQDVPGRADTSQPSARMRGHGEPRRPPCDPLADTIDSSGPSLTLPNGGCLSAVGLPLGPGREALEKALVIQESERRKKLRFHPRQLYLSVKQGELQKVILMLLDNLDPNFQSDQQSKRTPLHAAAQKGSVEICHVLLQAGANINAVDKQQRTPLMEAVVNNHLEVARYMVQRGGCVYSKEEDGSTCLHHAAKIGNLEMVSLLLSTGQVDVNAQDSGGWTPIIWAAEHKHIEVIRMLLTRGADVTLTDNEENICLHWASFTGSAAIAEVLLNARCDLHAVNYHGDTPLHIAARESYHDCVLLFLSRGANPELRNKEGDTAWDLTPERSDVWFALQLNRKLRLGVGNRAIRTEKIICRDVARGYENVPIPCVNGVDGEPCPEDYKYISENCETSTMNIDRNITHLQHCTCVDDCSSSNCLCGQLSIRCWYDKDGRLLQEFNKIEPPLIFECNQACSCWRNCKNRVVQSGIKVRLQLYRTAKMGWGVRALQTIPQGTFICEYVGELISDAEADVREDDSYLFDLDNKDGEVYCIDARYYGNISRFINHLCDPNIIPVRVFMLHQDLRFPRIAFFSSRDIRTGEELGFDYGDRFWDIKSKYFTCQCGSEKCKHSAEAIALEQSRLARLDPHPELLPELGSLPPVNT

LNCaP = test: Antiproliferative against human LNCaP cells after 5 days by Cell-Titer Glo assay; assay type: functional, cell-based; settings: 120 h; procedure, shortened: as §1
KMS-11 = test: Antiproliferative against human KMS-11 cells after 5 days by Cell-Titer Glo assay; assay type: functional, cell-based; settings: KMS-11, 120 h; procedure, shortened: as §1
RPMI-8226 = test: Antiproliferative against human RPMI-8226 cells after 5 days by Cell-Titer Glo assay; assay type: functional, cell-based; settings: RPMI-8226, 120 h; procedure, shortened: as §1
Daoy = test: Antiproliferative against human Daoy cells after 7 days by Cell-Titer Glo assay; assay type: functional, cell-based; settings: 168 h; procedure, shortened: as §1
[3] = target: T1, Histone-lysine N-methyltransferase EHMT2 (Homo sapiens); test: Inhibition of G9a in human MOLT-16 cells assessed as decrease in […] levels after 72 hrs by Western blot analysis; assay type: cell-based
Procedure, shortened: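 MOLT-16 T-ALL cells treated 3 days with compound over a concentration range and lysed. Lysates normalized and immunoblotted for H3K9me2, total H3 and G9a.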

[4] = target: T1, Histone-lysine N-methyltransferase EHMT2 (Homo sapiens); test: Inhibition of G9a in human MCF7 cells assessed as decrease in […] levels at 0.3 to 3 uM after 72 hrs by Western blot analysis; assay type: cell-based; settings: dose 0.3-3 µM
NCI-H929 = test: Antiproliferative against human NCI-H929 cells after 5 days by Cell-Titer Glo assay; assay type: functional, cell-based; settings: NCI-H929, 120 h; procedure, shortened: as §1
THP-1 = test: Antiproliferative against human THP-1 cells after 5 days by Cell-Titer Glo assay; assay type: functional, cell-based; settings: THP-1, 120 h; procedure, shortened: as §1
PA-1 = test: Antiproliferative against human PA-1 cells after 7 days by Cell-Titer Glo assay; assay type: functional, cell-based; settings: PA-1, 168 h; procedure, shortened: as §1
DU-145 = test: Antiproliferative against human DU-145 cells after 5 days by Cell-Titer Glo assay; assay type: functional, cell-based; settings: DU-145, 120 h; procedure, shortened: as §1
OPM-2 = test: Antiproliferative against human OPM-2 cells after 5 days by Cell-Titer Glo assay; assay type: functional, cell-based; settings: OPM-2, 120 h; procedure, shortened: as §1
[5] = target: T1, Histone-lysine N-methyltransferase EHMT2 (Homo sapiens); test: Inhibition of G9a in human HT-1080 cells assessed as decrease in […] levels after 2 days by AlphaLisa assay; assay type: cell-based; settings: time 2.0 day
Procedure, shortened: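 HT-1080 cells treated 2 days with compound over a concentration range. Viability read by CellTiter-Glo; H3K9me2 measured by AlphaLISA and normalized to viability. % inhibition calculated relative to untreated cells set as 0%.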

RS4-11 = test: Antiproliferative against human RS4-11 cells after 5 days by Cell-Titer Glo assay; assay type: functional, cell-based; settings: RS4-11, 120 h; procedure, shortened: as §1
[6] = Antiproliferative against human TC71 cells after 7 days by Cell-Titer Glo assay; assay type: functional, cell-based; settings: TC-71, 168 h; procedure, shortened: as §1
IMR-32 = test: Antiproliferative against human IMR-32 cells after 7 days by Cell-Titer Glo assay; assay type: functional, cell-based; settings: IMR-32, 168 h; procedure, shortened: as §1

Structure (SMILES) | EC50 (U2OS) [µM] | EC50 [1] [µM] | EC50 (HT-1080) [µM] | EC50 (HL-60) [µM] | EC50 (SK-N-MC) [µM] | EC50 (K562) [µM] | EC50 (NCI-H2009) [µM] | EC50 (Calu-6) [µM] | EC50 (ZR-75-30) [µM] | inhibition [2] | EC50 (LNCaP) [µM] | EC50 (KMS-11) [µM] | EC50 (RPMI-8226) [µM] | EC50 (Daoy) [µM] | inhibition [3] | inhibition [4] | EC50 (NCI-H929) [µM] | EC50 (THP-1) [µM] | EC50 (PA-1) [µM] | EC50 (DU-145) [µM] | further results
COc1cc2c(cc1OCCCN1CCCC1)N=C(N)C21CCC1 | > 10 | > 10 | > 10 | > 10 | > 10 | > 10 | > 10 | > 10 | > 10 | Active | > 10 | > 10 | > 10 | > 10 | Active | Active | > 10 | > 10 | > 10 | > 10 | EC50 (OPM-2): > 10 µM; inhibition [5]: Active; EC50 (RS4-11): > 10 µM; EC50 [6]: > 10 µM; EC50 (IMR-32): > 10 µM
COc1cc2c(NC3CCN(C(C)C)CC3)nc(C3CCCCC3)nc2cc1OCCCN1CCCC1 | 0.5 | > 10 | 0.5 | 6.5 | 0.2 | 5.3 | 3.9 | 1.5 | 1.2 | Active | 0.3 | 4 | 5.1 | 0.1 | Active | Active | 4.6 | 4.9 | 0.2 | 0.7 | EC50 (OPM-2): 5.6 µM; inhibition [5]: Active; EC50 (RS4-11): 3.1 µM; EC50 [6]: 0.6 µM; EC50 (IMR-32): > 10 µM
